Source: ChEMBL document CHEMBL1777756, “Discovery of Novel Benzo[a]phenoxazine SSJ-183 as a Drug Candidate for Malaria” (ACS Med Chem Lett, 2010)

Assays:
[1] = system: Plasmodium falciparum; test: Antimalarial activity against chloroquine and pyrimethamine resistant Plasmodium falciparum K1; format: functional, organism-based
Summary of the method: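 IC50 was determined in vitro against the chloroquine- and pyrimethamine-resistant P. falciparum K1 strain. Values are the mean of two independent assays.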

[2] = system: Plasmodium berghei; test: Antimalarial activity against Plasmodium berghei NK-65 infected in ICR mouse assessed as survival days at 100 mg/kg, po administered as single dose (reference value: 6 days); format: functional
Summary of the method: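 Female ICR mice infected with P. berghei NK-65 received a single oral dose of 100 mg/kg on day 1. The compound was given as a suspension in 5% glucose/10% ethanol or in 7% Tween 80/3% ethanol. Parasitemia was read on day 4 as percent reduction relative to untreated controls, and mean survival days were recorded.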

[3] = Selectivity index, ratio of IC50 for rat L6 cells to IC50 for Plasmodium falciparum K1; format: toxicity, cell-based; conditions: read-out: Ratio IC50
Summary of the method: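 Selectivity index is IC50 against L-6 cells divided by IC50 against chloroquine/pyrimethamine-resistant P. falciparum K1. Each IC50 is the mean of two independent assays.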

[4] = system: Plasmodium berghei; test: Antimalarial activity against Plasmodium berghei NK-65 infected in ICR mouse assessed as inhibition of parasitemia at 100 mg/kg, po administered as single dose on day 1 measured on day 4; format: functional
Summary of the method: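 Compound was formulated at 100 mg/kg in 5% glucose/10% ethanol or in 7% Tween 80/3% ethanol. The suspension was given as a single oral dose on day 1 to female ICR mice infected with P. berghei NK-65. Parasitemia was determined on day 4 after infection. Treated-group mean is expressed as percent difference from the control-group mean.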

[5] = system: L6; test: Cytotoxicity against rat L6 cells; format: cell-based
Summary of the method: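 Cytotoxicity was tested against L-6 rat myoblasts, with IC50 determined. Values are the mean of two independent assays.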

Structure (SMILES)	IC50 [1]	MSD [2]	selectivity ratio [3]	inhibition in vivo at 100 mg/kg [4]	IC50 [5]
CCN(CC)c1ccc2nc3c4ccccc4/c(=N/c4cc[n+](Cc5ccccc5)cc4)cc-3oc2c1.[Cl-]	0.024 µM	7.3 days	31	39%	0.75 µM
CN(C)c1ccc2nc3c4ccccc4/c(=N/c4ccncc4)cc-3oc2c1	0.0081 µM	10 days	20400	> 99.9%	165 µM
CCN(CC)c1cc(C)c2nc3c4ccccc4/c(=N/c4ccncc4)cc-3oc2c1.Cl.Cl	0.18 µM	13 days	481	99.7%	86.6 µM
CCN(CC)c1ccc2nc3c4ccccc4/c(=N\c4ccc5ccccc5n4)cc-3oc2c1	0.027 µM	10.3 days	2520	81%	67.9 µM
CCN(CC)c1ccc2nc3c4ccccc4/c(=N\c4cccnc4)cc-3oc2c1	0.023 µM	10 days	5090	62.7%	117 µM
CC[N+](CC)=c1ccc2nc3c(ccc4ccccc43)oc-2c1	0.606 µM		6.3		3.82 µM
CCN(CC)c1ccc2nc3c4ccccc4/c(=N\c4ncc(Cl)cc4Cl)cc-3oc2c1	0.063 µM	6.3 days	2860	14.7%	180 µM
CCN(CC)c1ccc2nc3c4ccc(Br)cc4/c(=N/c4ccncc4)cc-3oc2c1	0.011 µM	6.6 days	> 17300	14.2%	> 190 µM
CCCCN(CCCC)c1ccc2nc3c4ccccc4/c(=N/c4ccncc4)cc-3oc2c1.Cl.Cl	0.195 µM	6.3 days	327	5.6%	63.8 µM
CC[N+](CC)=c1ccc2nc3c(cc(N)c4ccccc43)oc-2c1.[Cl-] [NILE BLUE HYDROCHLORIDE]	0.0156 µM	6.6 days	2760	15%	43.1 µM
CCN(CC)c1ccc2nc3c4ccccc4/c(=N\c4ccccn4)cc-3oc2c1	0.015 µM	8.3 days	1050	> 99.9%	15.8 µM
CCN(CC)c1ccc2nc3c4ccc(Br)cc4/c(=N/c4ccccn4)cc-3oc2c1	0.038 µM	6.3 days	> 5010	12.7%	> 190 µM
CCN(CC)c1ccc2nc3c4ccccc4/c(=N/c4ccccc4)cc-3oc2c1.Cl	0.191 µM	6.3 days	863	0%	165 µM
CCN(CC)c1ccc2nc3c4ccccc4/c(=N\c4ncccn4)cc-3oc2c1	0.005 µM	6.3 days	2730	3.3%	13.6 µM
CCN(CC)c1ccc2nc3c4ccccc4/c(=N/c4cc[n+](C)cc4)cc-3oc2c1.[I-]	0.009 µM	6.6 days	174	22%	1.56 µM
CCN(CC)c1ccc2nc3c4ccccc4/c(=N/c4ccc(C)cc4)cc-3oc2c1.Cl	0.232 µM	6.3 days	531	0%	123 µM
CCN(CC)c1ccc2nc3c4ccccc4/c(=N/c4nc5ccc(OC)cc5s4)cc-3oc2c1	0.113 µM	6.3 days	1490	11.4%	168 µM
CCCN(CCC)c1ccc2nc3c4ccccc4/c(=N/c4ccncc4)cc-3oc2c1.Cl.Cl	0.05 µM	6.3 days	1340	15.3%	67.1 µM
CCN(CC)c1ccc2nc3c4ccccc4c(=O)cc-3oc2c1 [NILE RED]	0.868 µM	6.3 days	76	15%	65.9 µM
CCN(CC)CCCC(C)Nc1ccnc2cc(Cl)ccc12 (stereo not given) [CHLOROQUINE]		12.6 days		> 99.9%	
CCN(CCNS(C)(=O)=O)c1cc(C)c2nc3c4ccccc4/c(=N/c4ccncc4)cc-3oc2c1.Cl.Cl	0.017 µM	15.7 days	887	> 99.9%	14.8 µM
c1ccc2/c(=N/c3ccncc3)cc3oc4cc(N5CCOCC5)ccc4nc-3c2c1	0.029 µM	7.3 days	3340	97.9%	96.9 µM
